PKD1 inh: PKD1 (human) kinase inhibition. hit rate 0.056% among 200,000. PKD1 kinase fluorescence polarization assay. AID 797. inhibition, % (concentration not given with the values). Q15139
Target sequence (Q15139 whole entry, looked up): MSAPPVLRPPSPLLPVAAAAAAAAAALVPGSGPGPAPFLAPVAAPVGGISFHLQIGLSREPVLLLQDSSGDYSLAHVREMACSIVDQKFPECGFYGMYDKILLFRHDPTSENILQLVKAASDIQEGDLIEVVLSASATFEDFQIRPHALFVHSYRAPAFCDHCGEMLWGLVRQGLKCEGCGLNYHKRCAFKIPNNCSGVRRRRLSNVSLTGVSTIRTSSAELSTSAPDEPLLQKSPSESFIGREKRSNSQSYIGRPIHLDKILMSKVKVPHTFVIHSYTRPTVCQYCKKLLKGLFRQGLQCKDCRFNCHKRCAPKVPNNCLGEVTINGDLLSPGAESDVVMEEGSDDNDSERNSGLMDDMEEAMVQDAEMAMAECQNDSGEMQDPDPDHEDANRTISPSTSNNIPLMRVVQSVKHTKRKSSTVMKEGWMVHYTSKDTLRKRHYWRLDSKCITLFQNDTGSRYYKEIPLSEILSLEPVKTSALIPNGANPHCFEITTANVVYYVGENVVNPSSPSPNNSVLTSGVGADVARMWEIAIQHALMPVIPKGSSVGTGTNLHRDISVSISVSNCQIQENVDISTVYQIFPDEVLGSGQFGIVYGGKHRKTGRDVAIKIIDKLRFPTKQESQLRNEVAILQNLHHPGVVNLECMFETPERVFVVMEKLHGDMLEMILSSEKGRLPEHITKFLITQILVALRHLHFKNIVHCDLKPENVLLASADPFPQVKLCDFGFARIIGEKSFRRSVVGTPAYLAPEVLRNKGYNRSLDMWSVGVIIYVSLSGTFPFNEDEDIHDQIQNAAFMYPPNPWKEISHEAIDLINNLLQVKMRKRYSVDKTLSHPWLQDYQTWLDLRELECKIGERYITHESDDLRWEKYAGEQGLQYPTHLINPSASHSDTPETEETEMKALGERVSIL
Wee1 degr inh: human Wee1 degradation inhibition, primary screen; P30291; HeLa Luc-Wee1K328M stability, luciferase luminescence; 100% = proteasome inhibitor MG132 effect; reporter increase, % at 5 µM; hit rate 1.2% among 220,000;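 active means activation above the mean of all tested compounds plus 3 SD, set per screening run, cut at about 8.8% in these data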;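 further: cells exposed to compound for 20 h before luminescence read; 0% = DMSO alone and 100% = MG132 at 30 µM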
CHOP inhibitor: blocks CHOP induction under ER stress. inhibition, % at 10 µM. CHO-K1 CHOP-promoter luciferase, tunicamycin-induced, 15-18 h. hit rate 3.8% among 220,000;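 active means compounds that reduced the stress-induced luciferase reporter signal by more than about 70% of percent inhibition, limit read from the data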;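 further: 0% = tunicamycin plus vehicle and 100% = wells without tunicamycin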
Rad51 HR inh: blocks human Rad51 in homologous recombination; Q06609; inhibition, % at 10 µM; hRad51 DNA strand exchange, fluorescence dequenching; hit rate 0.085% among 200,000;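 active means inhibition above 40% at the single screening dose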;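 further: 0% = DMSO control wells and 100% = blanks with heterologous ssDNA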
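Test system – preformed human Rad51 ssDNA filaments · Reagent – Donor/quencher-labelled 47-bp dsDNA substrate · Incubation – 37 °C 15-min filament assembly, 30-min compound preincubation, 15-min exchange · Signal – FRET fluorescence dequenching, excitation 485 nm, emission 520 nm · Read-out – percent inhibition from fluorescence, normalised to plate control and blank means · Benchmarks – plate control and blank wells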
Lmaj promast: reduces viability of Leishmania major promastigotes | resazurin fluorescence viability | inhibition, % at 10 µM | hit rate 9% among 200,000;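 further: promastigotes grown with compound for 44 hours at 28 °C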
Arbovirus inh: arbovirus infection inhibition; arbovirus infection cell-based antiviral screen; inhibition, % at 10 µM; hit rate 0.37% among 200,000; AID 1251; in the data active means inhibition above about 30%
Starred values were filed as active, the others as inactive; / = not tested or not shown. Sampled rows, rich in hits. Any-hit rate of the full collection: about 12%. Unless noted, no stated cut-off is given here; in the data, active means inhibition above about 50%; inactive means the rest.

SMILES	PKD1 inh	Wee1 degr inh	CHOP inhibitor	Rad51 HR inh	Lmaj promast	Arbovirus inh
O=C(O)c1cccc(NC(=S)NC(=O)c2ccc(-c3ccc(Cl)cc3)o2)c1	-10.1	-0.9	-12.7	-110.8	-4.1	35.4*
O=C(NCc1ccco1)C(c1ccco1)N(Cc1cccs1)C(=O)Cn1nnc2ccccc21 (stereo unspecified)	-1.6	1.5	-1.5	8.2	4.2	1.7
COc1cc(OC)cc(C(=O)NNC(=S)Nc2ccc(S(N)(=O)=O)cc2)c1	1.5	-3.8	12.1	-2.6	0.1	1.3
CC(=O)Nc1cccc(-c2csc(Nc3cc(C)ccn3)n2)c1	-12.3	2.2	24.7	2.4	27.1	16.8
CCCOc1ccccc1C1C(C(=O)OC)=CN(C(C)C)C=C1C(=O)OC	-19.1	-1.3	-13.6	2.0	100.0*	-14.7
CCn1c2ccccc2c2cc(NC(=O)CC(C)=O)ccc21	0.6	-0.1	28.7	-6.5	-3.9	7.5
CCCn1c2ccc(/C(C)=N\O)cc2c2cc(/C(C)=N/O)ccc21	-4.2	3.5	14.0	8.3	59.4*	-3.9
COc1ccc(NC(=S)N2CCN(Cc3ccccc3)CC2)cc1	-1.5	-0.8	12.2	6.8	2.7	5.1
CCCCCCCCCCn1ccc(=N)cc1	/	-3.1	80.1*	23.4	/	/
CCOc1cccc(NC(=O)c2cccc(F)c2)c1	-2.3	4.2	-0.3	2.2	-0.1	-1.0
CNC(=O)CS(=O)CC(=O)Nc1cc(OCCOC)c(Cl)cc1Cl (stereo unspecified)	1.5	8.9*	-7.3	-11.9	4.9	-1.3
O=[N+]([O-])c1nn(-c2ccc3c(c2)OCCO3)n(O)c1=Nc1ccc(Cl)cc1	13.8	-0.1	50.2	2.1	77.4*	-27.0
Cc1cc(C)c[n+](C2=C([O-])c3ccccc3C(=O)/C2=N\S(=O)(=O)c2cccs2)c1	-7.5	-2.5	-44.8	-228.2	20.9	-10.4
Cc1ccc(S(=O)(=O)Nc2ccc(C(OC(=O)c3ccccc3[N+](=O)[O-])(C(F)(F)F)C(F)(F)F)cc2)cc1	12.2	1.6	75.9*	7.2	99.7*	-35.3
CC1CN(C(NC(=O)c2ccccc2)C(Cl)(Cl)Cl)CC(C)O1 (stereo unspecified)	6.2	-1.2	-4.5	-2.5	4.8	6.7
COc1ccc(C(=O)Nc2nc(C)c3cc4c(cc3n2)OCO4)cc1	5.0	3.1	72.4*	2.2	-4.0	-8.7
O=C1c2nccnc2C(=O)N1c1ccc(F)cc1	-5.5	2.5	13.9	-13.5	-7.9	19.6
COC(=O)COc1ccc(S(=O)(=O)N2CCc3ccccc3C2)cc1C	1.5	-2.9	-8.9	-1.9	-8.9	7.0
COc1cc(/C=C(\C#N)c2ccccn2)ccc1OCC(=O)Nc1ccc(Br)cc1	-14.4	-3.7	70.1*	3.9	3.4	-35.2
Cc1ccc(C(C)C)c(OCCCN2CC(C)OC(C)C2)c1 (stereo unspecified)	3.5	1.5	49.2	5.5	97.1*	6.6
Cn1c(=O)oc2cc(S(=O)(=O)NC3CCN(Cc4ccccc4)CC3)ccc21	-7.1	-2.2	-6.6	-4.7	50.1*	1.3
CS(=O)(=O)N1N=C(c2ccc(Br)cc2)CC1c1cccs1 (stereo unspecified)	-1.4	4.0	11.3	3.0	4.7	13.8
CCOC(=O)c1cn2nc(Oc3ccc(C#N)cc3)ccc2n1	/	-1.1	-21.8	-12.3	/	/
O=C(c1ccccc1)c1ccc(OCCCN2CCCCC2)cc1	-13.9	-2.5	32.7	2.1	99.3*	-6.8
O=C(NC1CCN(C(=O)c2cccs2)CC1)c1ccccc1	/	-2.0	14.6	-3.1	/	/
SMILES	PKD1 inh	Wee1 degr inh	CHOP inhibitor	Rad51 HR inh	Lmaj promast	Arbovirus inh
O=C(NCCc1ccccc1)c1ccncc1	2.9	10.7*	-3.1	2.5	1.6	-0.3
O=C1C=C(Nc2ccccc2O)c2ccccc2C1=O	-2.2	2.5	-21.6	-6.4	99.8*	-32.0
COc1cccc(CN2CCN(C3CCN(c4ccccc4F)CC3)CC2CCO)c1 (stereo unspecified)	5.6	-4.6	31.4	7.3	94.8*	-9.0
CC1CCN(S(=O)(=O)c2ccc(S(=O)(=O)N3CCCN(Cc4ccccc4)C3)cc2)CC1	-2.5	1.0	/	/	86.3*	/
CS(=O)(=O)CCSc1ncccc1C(=O)NCc1cccs1	/	0.3	7.3	12.0	/	/
COc1ccccc1OCCN1C(=O)S/C(=C\c2ccco2)C1=O	11.8	1.6	25.2	5.3	54.7*	-2.3
CCOC(=O)C1=C(O)C(=O)NC(c2ccccc2)=C(OC2CCCCC2)C1	-7.2	-1.5	36.7	-8.6	-3.0	27.3
COc1ccc(NS(=O)(=O)c2ccc(Cl)c(NC(=O)c3cccnc3Cl)c2)cc1	/	4.9	19.1	-16.9	/	/
O=C1C(NS(=O)(=O)c2cccs2)=C(N2CCN(c3cccc(Cl)c3)CC2)C(=O)c2ccccc21	-9.5	-0.6	72.7*	-2.9	98.5*	-16.6
O=C(/C=C/c1ccccc1)N1CCC(N2CCC(C(=O)N3CCOCC3)CC2)CC1	-6.4	-1.1	17.6	-9.2	50.8*	3.1
COc1ccc(CN(CCC(c2ccc(F)cc2)C2CCOC(C)(C)C2)C(=O)c2ccco2)cc1 (stereo unspecified)	8.7	-0.1	14.2	5.3	21.9	-42.7
COCCCn1c(N)c(-c2nc3ccccc3n2C)c2nc3ccccc3nc21	-7.2	-3.8	-4.9	2.9	36.5	44.1*
COc1ccc(S(=O)(=O)Nc2ccccc2C(F)(F)F)cc1	-2.5	-0.3	-1.3	-3.1	-5.6	3.4
Cc1ccc(CCNC(=O)C2CC(c3cc(C(F)(F)F)cc(C(F)(F)F)c3)=NO2)cc1 (stereo unspecified)	/	/	76.2*	-5.9	/	/
O=C(CSc1ncn(-c2ccccc2)n1)c1cccs1	-2.1	0.3	-11.2	68.0*	1.0	9.0
Cc1ccc(C(=O)OCC(=O)NCc2cccs2)cc1S(=O)(=O)N1CCOCC1	-1.9	1.2	-2.3	14.9	-5.2	5.9
Cc1[nH]nc2c1C(=O)CCC2	-9.2	-0.1	-5.9	85.6*	-4.4	6.0
CCn1c([N+](=O)[O-])nc2c1c(=O)[nH]c(=O)n2C	-5.8	-1.1	29.3	-0.4	100.3*	-22.3
CC1CCN(S(=O)(=O)c2ccc(NC(=O)Cc3ccccc3)cc2)CC1	-9.6	1.4	85.2*	-1.7	9.2	-18.9
COC(=O)C(O)(CC(=O)Nc1cc(Cl)ccc1Cl)C(F)(F)F (stereo unspecified)	-4.1	-0.3	20.5	6.7	-7.4	3.8
C/C(=N/NC(=O)c1cc(-c2cccc([N+](=O)[O-])c2)n[nH]1)c1cccc(O)c1	/	-3.7	29.5	18.9	/	/
Cc1ccc(C2C=C(c3ccc4c(c3)OCO4)Nc3ncnn32)cc1 (stereo unspecified)	-9.8	1.4	-12.0	/	-0.1	84.5*
COc1ccc(CCNC(=O)C2CCN(S(C)(=O)=O)CC2)cc1OC	-10.3	8.7	6.2	-0.4	-4.5	4.7
Cc1oc(-c2ccc(Cl)cc2)nc1CN1CCC(C(=O)NCc2cccnc2)CC1	3.0	-2.4	23.6	-41.7	0.4	6.7
O=C(Nc1ccccc1)/C(=C1\CCCN1)[N+](=O)[O-]	0.2	-2.5	-23.8	9.0	-6.2	5.5
